Experimental data from ChEMBL document CHEMBL4152290, “1H-Benzo[d]imidazoles and 3,4-dihydroquinazolin-4-ones: Design, synthesis and antitubercular activity” (Eur J Med Chem, 2018).

What was measured:
[1] = Stability of the compound in PBS containing 10% DMSO at 25 degC measured after 48 hrs by HPLC analysis; type: physicochemical; conditions: buffer
[2] = Stability of the compound in PBS containing 10% DMSO at 37 degC measured after 9 hrs by HPLC analysis; type: physicochemical; conditions: for remaining at 9 h: PBS containing 10% DMSO, read-out: Stability
[3] = Stability of the compound in PBS containing 10% DMSO at 37 degC measured after 48 hrs by HPLC analysis; type: physicochemical; conditions: read-out: Stability
[4] = Stability of the compound in PBS containing 10% DMSO at 37 degC measured after 24 hrs by HPLC analysis; type: physicochemical; conditions: for remaining at 24 h: PBS containing 10% DMSO, read-out: Stability
[5] = Selectivity index, ratio of cytotoxic concentration for human HaCaT cells by MTT assay to MIC for Mycobacterium tuberculosis H37Rv ATCC 27294; type: toxicity; conditions: read-out: Selectivity Index
Danio rerio [6] = organism: Danio rerio; assay: Cardiotoxicity in Zebrafish AB embryos assessed as heart beat rate at 15 uM measured at 2 days post fertilization by stereomicroscopic method (reference value: 128.7 to 146.3 bpm); type: organism-based; conditions: in vivo, 48 h
[7] = Stability of the compound in PBS containing 10% DMSO at 37 degC measured after 6 hrs by HPLC analysis; type: physicochemical; conditions: read-out: Stability
[8] = Cytotoxicity against human HepG2 cells assessed as cell viability at 10 ug/ml after 72 hrs by MTT assay (reference value: 100%); type: cell-based; conditions: read-out: Activity
Method in brief: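 Cells were grown in DMEM with 10% heat-inactivated FBS and penicillin-streptomycin, seeded at 2×10^3/well (HepG2, HaCat) or 1×10^3/well (Vero), then left 24 h. Compound was applied at 10 µg/mL final (2% DMSO) for 72 h at 37 °C, 5% CO2. MTT 1 mg/mL was added for 3 h, formazan dissolved in DMSO, and A595 read. Viability is expressed relative to 2% DMSO wells; mean ± SEM, triplicates, three independent experiments.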

[9] = Selectivity index, ratio of cytotoxic concentration for human HepG2 cells by neutral red uptake assay to MIC for Mycobacterium tuberculosis H37Rv ATCC 27294; type: toxicity; conditions: read-out: Selectivity Index
[10] = Stability of the compound in PBS containing 10% DMSO at 25 degC measured after 12 hrs by HPLC analysis; type: physicochemical; conditions: buffer
Danio rerio [11] = organism: Danio rerio; assay: Cardiotoxicity in Zebrafish AB embryos assessed as heart beat rate at 3 uM measured at 5 days post fertilization by stereomicroscopic method (reference value: 148.1 to 158.2 bpm); type: organism-based; conditions: in vivo, 120 h
Danio rerio [12] = organism: Danio rerio; assay: Toxicity in Zebrafish AB embryos assessed as morphological alteration by measuring effect on body length of larvae at 20 uM measured at 2 to 5 days post fertilization by stereomicroscopic method; type: organism-based; conditions: in vivo
Method in brief: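 AB embryos are treated from 2 hpf to 5 dpf at 3.0, 15.0 and 20.0 µM in fish water with 1% DMSO, at 28 °C. Controls are fish water and 1% DMSO. Larvae are photographed under a stereomicroscope (3×) at 2 and 5 dpf, n = 30. Body length (µm), ocular distance (µm) and eye surface area (µm²) are measured from the images.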

SMILES	Stability [1] [%]	Stability ([2]; buffer, 9 h) [%]	remaining at 48 h [3] [%]	Stability ([4]; buffer, 24 h) [%]	selectivity ratio [5]	Activity (Danio rerio [6]) [bpm]	remaining at 6 h [7] [%]	viability at 72 h, 10 ug/ml [8] [%]	selectivity ratio [9]	Stability [10] [%]	Activity (Danio rerio [11]) [bpm]	remaining at 9 h [2] [%]	remaining at 24 h [4] [%]	Activity (Danio rerio [12])
O=C(CSc1nc2ccccc2c(=O)[nH]1)NC1CCCCC1	126	123	111	127	≤ 32	155	111	86	≤ 32	101	162.8	–	–	–
CC1CCC(NC(=O)CSc2nc3ccccc3c(=O)[nH]2)CC1 (stereo not drawn)	125	–	48	–	≤ 32	127.2	59	89	≤ 32	100	147.7	69	43	–
C[C@H]1CC[C@H](NC(=O)CSc2nc3ccccc3c(=O)[nH]2)CC1	20	–	50	–	≤ 32	134	87	83	≤ 32	47	149.2	77	51	Toxic
O=C(CSc1nc2ccccc2c(=O)[nH]1)NCC1CCCCC1	125	–	105	–	≤ 32	143.2	109	79	≤ 32	112	157.8	112	104	–
CC1CCCC(NC(=O)CSc2nc3ccccc3c(=O)[nH]2)C1 (stereo not drawn)	95	–	98	–	≤ 32	151.7	101	89	≤ 32	102	157.2	97	97	–
O=C(CSc1nc2ccccc2c(=O)[nH]1)NC1CCCCCC1	123	–	71	–	≤ 32	136.5	67	99	≤ 32	92	160.1	68	66	–
CC1CCCCC1NC(=O)CSc1nc2ccccc2c(=O)[nH]1 (stereo not drawn)	142	–	80	–	≤ 32	151.7	75	94	≤ 32	137	162.6	71	81	–
